# A selection: hits, their analogues and other compounds. The true share with any hit is near 3.1%.
# Insulin prom up: MIN6 insulin promoter up-regulation; MIN6 insulin promoter-GFP reporter, high-content imaging; active compounds read high; z-score at 5 µM; 190,000 tested, 0.3% active;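 active = z-score above 3 at 5 µM with at least 500 cells counted in the well; inconclusive = wells under 500 cells, flagged as cytotoxic or low count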
# Insulin prom inh: TRM-6 insulin promoter activity inhibition. TRM-6 cells (human fetal islet line), insulin promoter-eGFP reporter, imaging; reporter expression induced with tamoxifen. inhibition, % at 2 µM. 130,000 tested, 0.9% active. AID 1273;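 active = inhibition above the mean plus 3 SD, with well images judged a real hit on visual review, cut at about 60% in these data, passing the limit was not always enough; inconclusive = inhibition over the cutoff but images rejected on review; inactive = inhibition not above the cutoff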
# Yeast growth inh: yeast BB579 growth reduction in restrictive medium. 140,000 tested, 0.51% active. inhibition, % at 10 µM. S. cerevisiae BB579 growth, OD615, 48 h;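 active = inhibition above a set limit, 3 SD over the mean compound inhibition, cut at about 44% in these data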
#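 System: Saccharomyces cerevisiae DeaD strain BB579, replicative lifespan model yeast | Buffer or medium: Restrictive glucose-based CSMM-D medium | Times: 4 h preincubation and 48 h exposure at 30 °C | Detection: OD615 turbidity measurement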
# RAM network inh: yeast RAM network inhibition. S. cerevisiae dse1pr::URA3 reporter, 5-FOA growth OD615, 2 d; analog-sensitive cbk1-as2 kinase mutant strain. inhibition, % at 50 µM. 190,000 tested, 1.8% active. AID 868;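 active = inhibition above a set limit, 3 SD over mean compound inhibition, cut at about 8.4% in these data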;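 note: 0% = DMSO-only wells with no growth and 100% = 10 µM 1-NA-PP1 full growth; inhibition rescues growth on 5-FOA so higher OD means more RAM inhibition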
# Yeast life ext: extends the lifespan of yeast. S. cerevisiae growth with nicotinamide, OD615; deaD strain in restrictive glucose medium. inhibition of the nicotinamide effect, % at 10 µM. 130,000 tested, 0.68% active. AID 775;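 active = inhibition above a set limit, placed 3 SD over the median of all compounds, cut at about 26% in these data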;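 note: 0% = nicotinamide-treated wells and 100% = cells grown without nicotinamide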
#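 Test system: DeaD-strain S. cerevisiae / Buffer or medium: restrictive glucose medium / Also added: nicotinamide 1.5 mM / Doses: one concentration, 10 µM, DMSO 0.25% / Schedule: 48 h at 30 °C / Signal: OD615 measurement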
# RAM 5-FOA: RAM network inhibition, efflux-deficient strain | 1,200 tested, under 10 active | max inhibition, % | S. cerevisiae efflux-deficient reporter strain, 5-FOA growth OD615, 2 days | shares compounds with RAM network inh | AID 1305; call rule not given here;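 note: plate controls were vehicle for no effect and reference inhibitor for full effect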
# Numbers without * were called inactive; i = inactive; ? = inconclusive; . = not tested or not shown.
SMILES,Insulin prom up,Insulin prom inh,Yeast growth inh,RAM network inh,Yeast life ext,RAM 5-FOA
CCOC(=O)c1c(NC(=O)CSc2nnc(C)s2)sc2c1CCCCC2,-0.65,18,-4,5,10,.
COc1ccc(CNC(=O)CNC(=O)c2c(C)nn(C)c2Cl)cc1,.,-5,.,0,.,.
O=C(N=Nc1c(O)n(C2OC(=O)c3ccccc32)c2ccccc12)c1ccc(O)cc1 (configuration not stated),0.4,-28,-35,12*,-3,4
COc1ccccc1NC(=O)c1ccc(NC(=O)COC(=O)CCC2CCCC2)cc1,1.5,19,-32,14*,-3,3
O=C(CCCCCCCC(=O)c1ccccc1)c1ccccc1,-0.3,.,.,0,.,.
CSC1=NCCN1S(=O)(=O)c1ccc(F)cc1,-0.08,0,.,0,.,.
CCOC(=O)C(C)Sc1cc(CS(=O)(=O)c2ccccc2)nc(-c2ccccc2)n1 (configuration not stated),.,-20,-24,12*,31,3
CC(C)(C)NC(=O)c1ccc(NC(=O)CSc2ccccc2)cc1,0.44,.,.,22*,.,2
Cc1ccc(OCC(=O)NN=C2c3ccccc3-c3ccccc32)cc1,-0.54,.,-26,2,-4,.
Cc1ccc(-n2ncc3c(SCc4ccccc4)ncnc32)cc1,0.09,-9,-43,12*,8,3
CC(=O)Nc1ccc(N=Nc2ccc(O)cc2)cc1,1.1,21,-37,-1,-4,.
CCOC(=O)CSc1nc2ccccc2c(=O)n1C1CCCC1,-0.21,33,-8,13*,-5,2
O=C(O)CCCN1C(=O)/C(=C/c2cn(-c3ccccc3)nc2-c2cccs2)SC1=S,0.04,21,.,12*,.,3
O=C(c1cccs1)N1C(=O)c2cccc3cccc1c23,-0.97,.,.,8,.,.
CCN1C(=O)C(CC(=O)Nc2ccc(OC)cc2)N(CCc2ccc(F)cc2)C1=S (configuration not stated),-1.5,.,.,16*,.,2
O=C(NCC1CCCO1)C(c1cccs1)N(C(=O)c1ccc(-c2ccccc2)[nH]1)C1CCCC1 (configuration not stated),.,7,-16,2,-5,.
O=C(CSc1nnc(NC(=O)c2ccccc2Cl)s1)Nc1ccc2c(c1)oc1ccccc12,0.14,-26,-29,2,-6,.
COc1ccc(N2C(=O)N(Cc3ccccc3F)c3ccccc3S2(=O)=O)cc1,-0.06,-136,.,7,.,.
Cc1ccc(NN=C2c3ccccc3-c3ccccc32)cc1,2.1,10,-21,15*,-3,5
CN1CC=C2C(C#N)=C(N)C(C#N)(C#N)[C@H](c3cccc(Cl)c3)C2C1 (some centres not stated),.,-7,-17,-1,-9,.
Cc1ccc(S(=O)(=O)N2CCC(NC(=O)OC(C)C)CC2)cc1,0.2,.,.,1,.,.
C/C(N)=C(/C#N)C(=O)CSc1nc2ccccc2c(=O)n1-c1ccc(C)c(Cl)c1,0.39,20,-47,12*,0,3
Cc1ccc(NC(=O)c2ccc(F)cc2)cc1S(=O)(=O)N1CCCCCC1,-0.67,.,.,12*,.,2
CCOC(=O)c1cc(C)sc1NC(=O)C(c1ccccc1)c1ccccc1,0.28,-50,-28,16*,15,5
CC(CCc1ccco1)NC(=O)c1cccc2c1C(=O)N(C1CCCCC1)C2 (configuration not stated),-0.32,33,.,12*,.,1
SMILES,Insulin prom up,Insulin prom inh,Yeast growth inh,RAM network inh,Yeast life ext,RAM 5-FOA
COCCCNC(=O)/C(C#N)=c1\s/c(=C\c2ccccc2OC(F)F)c(=O)n1CCCOC,1.5,.,-27,3,7,.
O=C(CSc1nnc(Cc2cccs2)n1Cc1ccco1)Nc1cc(Cl)cc(Cl)c1,-1.1,0,-54,12*,-2,1
COc1ccc(NC(=O)c2sccc2SCc2cccc(C(F)(F)F)c2)cc1,-0.26,-23,-36,16*,-12,4
COc1cc(C(c2sc3nc(C)nn3c2O)N2CCN(c3ccccc3)CC2)cc(OC)c1OC (configuration not stated),-1.2,.,-33,16*,-10,2
CSc1nc2ccccc2cc1/C=C(\C#N)c1ccccc1,0.13,28,-62,6,-6,.
COC(=O)c1cc(=O)n(Cc2ccc3c(c2)OCO3)c(=Nc2ccc(F)c(Cl)c2)s1,0.76,.,6,3,-8,.
Cc1cccc(NC(=O)C2(c3cccs3)CCOCC2)n1,-0.08,.,-3,2,0,.
CCOC(=O)C1=C(NC(=S)NC(=O)c2ccccc2)c2ccccc2CC1C(C)C (configuration not stated),-0.8,17,-43,12*,-9,3
O=C(CSc1nnc2c(n1)[nH]c1ccccc12)Nc1cccc(S(=O)(=O)N2CCOCC2)c1,-0.1,.,.,.,.,.
COc1cc(-c2nnc(-c3ccccc3)o2)cc(OC)c1OC,.,69,6,23*,.,3
COc1ccc(CC(=O)Nc2cccc(S(=O)(=O)N3CCCCCC3)c2)cc1OC,1.1,-11,-31,12*,2,3
Cc1cccc2c(N=O)c(O)[nH]c12,-0.21,.,.,.,.,.
O=[N+]([O-])c1cc(CN2CCN(c3cccc(C(F)(F)F)c3)CC2)c2cccnc2c1O,-1.2,i,.,-1,.,.
CC(C)(C)c1ccc(CSc2nnc(-c3ccccc3NC(=O)c3ccccc3)o2)cc1,0.11,19,-33,6,-1,.
Cc1ccc2c(c1)C(=O)C(=O)N2CC(=O)Nc1ccccc1NC(=O)c1ccccn1,0.12,.,.,.,.,.
C=C(C)CC(c1ccccc1)N(C(C)=O)c1ccco1 (configuration not stated),0.07,-16,.,1,.,.
CN1CCN(c2ccccc2NC(=O)c2ccc(-c3ccc(Cl)cc3Cl)o2)CC1,0.69,3,-10,3,-22,.
Cn1c(=O)[nH]c(=O)c2c1nc(N1CCCCC1)n2C/C=N/NC(=O)c1cc(Br)ccc1O,0.49,.,.,.,.,.
Cn1c(SCc2ccccc2)nc2ccsc2c1=O,-0.07,.,.,2,.,.
CCCSC1=N/C(=C/c2ccsc2)C(=O)N1c1ccccc1,0,0,-26,12*,-1,1
Cc1cc(C)c2c(N)c(S(=O)c3ccc(C(C)(C)C)cc3)sc2n1 (configuration not stated),-0.97,-12,42,-1,-18,.
C=CCN1C(=O)C(Cc2ccc(C)cc2)S/C1=N/N=C/c1ccco1 (configuration not stated),-0.04,17,-40,14*,4,2
CCCCCC(=O)O[C@]1(C(C)=O)CC[C@H]2[C@@H]3CCC4=CC(=O)CC[C@]4(C)[C@H]3CC[C@@]21C,.,43,-47,12*,7,3
C(=N\N(c1ccccc1)c1ccccc1)/c1ccc2c(c1)OCO2,.,14,-41,14*,-16,7
Cc1nn(-c2ccc(Cl)cc2)c2[nH]c(=O)c(CNCc3ccc4c(c3)OCO4)cc12,.,.,-13,0,-9,.
COc1ccc(OCC(=O)N2N=C(C(F)F)CC2(O)C(F)F)cc1 (configuration not stated),-0.24,2,1,0,-1,.
O=C1N=C(N2CCCC2)S/C1=C\C=C\c1ccccc1,0.84,.,.,.,.,.

# Screens as filed in PubChem.
